PABP FP inh – blocks human PABP binding to poly(A) RNA | P11940 | actives 1% (n = 290,000) | fluorescence polarization | inhibition, % at 35 µM;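 note: calls also rest on retests at 20 µM and on dose response follow-up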
Target sequence (P11940 whole entry, looked up): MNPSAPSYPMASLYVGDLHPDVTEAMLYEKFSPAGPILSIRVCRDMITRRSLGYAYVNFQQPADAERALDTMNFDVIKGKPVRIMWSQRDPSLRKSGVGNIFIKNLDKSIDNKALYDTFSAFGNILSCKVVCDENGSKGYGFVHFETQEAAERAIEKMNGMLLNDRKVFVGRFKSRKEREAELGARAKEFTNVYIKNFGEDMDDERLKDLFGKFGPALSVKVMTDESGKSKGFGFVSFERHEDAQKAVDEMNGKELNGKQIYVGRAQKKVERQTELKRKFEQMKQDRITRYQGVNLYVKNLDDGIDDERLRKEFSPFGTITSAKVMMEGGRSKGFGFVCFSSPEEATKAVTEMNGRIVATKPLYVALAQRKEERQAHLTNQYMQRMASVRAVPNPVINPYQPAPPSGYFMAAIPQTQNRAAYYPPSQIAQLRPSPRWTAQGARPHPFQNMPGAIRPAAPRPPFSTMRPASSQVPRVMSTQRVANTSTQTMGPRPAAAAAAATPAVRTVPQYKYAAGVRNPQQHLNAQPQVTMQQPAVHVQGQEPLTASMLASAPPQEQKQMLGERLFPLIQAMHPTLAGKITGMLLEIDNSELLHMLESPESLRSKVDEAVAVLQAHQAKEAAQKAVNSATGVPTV
HCV core dimer – blocks dimerization of HCV core protein. TR-FRET GST/Flag-core106 dimerization, 1536-well. inhibition, % at 5 µM. actives 0.33% (n = 300,000). AID 1899;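 active = inhibition above the mean of all tested compounds plus 3 SD, set per screening campaign, cut at about 45% in these data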
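System – GST-tagged and Flag-tagged HCV core protein residues 1-106 · Repeats – one well for each compound · Technique – TR-FRET 671 and 617 nm emission · Doses – one concentration, 5 µM, in 0.5% DMSO · Times – 4 h, 22.5 °C incubation · Also added – Eu donor and XL665 acceptor anti-tag antibodies · Measure – percent inhibition of core106 dimerization signal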
PABP1 MLLE inh – blocks PAM2 peptide binding to the PABP1 MLLE domain; inhibition, % at 20 µM; GST-MLLE / FITC-PAM2 fluorescence polarization; AID 588489; actives 0.36% (n = 360,000); in the data active = inhibition above about 35%, passing the limit was not always enough;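 note: plate controls were DMSO wells with GST-MLLE for no effect and wells lacking GST-MLLE protein for full effect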
eIF4H FP inh – inhibitors of RNA binding by human eIF4H; Q15056; eIF4H fluorescence polarization binding assay; inhibition, % at 35 µM; actives 0.94% (n = 290,000); AID 2012;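 note: calls also rest on retests at 20 µM and on dose response follow-up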
FID counter – displaces DNA intercalator in HCV helicase counter-screen. inhibition, % at 7.9 µM. actives 0.17% (n = 290,000). DNA fluorescent intercalator displacement, fluorescence. AID 1845; in the data active = inhibition above about 37%;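 note: 0% = vehicle and 100% = reference compound; higher means more ethidium bromide displaced from hairpin DNA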
HCV NS3 hel inh – HCV NS3 helicase inhibition. NS3 helicase DNA unwinding, Cy5 molecular beacon fluorescence. inhibition, % at 10.9 µM. actives 0.56% (n = 290,000). AID 1800;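 active = inhibition above the mean of all tested compounds plus 3 SD, set per campaign, cut at about 35% in these data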;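 note: 0% = DMSO wells and 100% = thioflavine S control wells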
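Compound dosing – single dose, 10.9 µM nominal final, DMSO 0.8% final · System – NS3 helicase fragment of HCV · Buffer or medium – MOPS pH 6.5, MgCl2, DTT, Tween20, BSA · Signal – Cy5 beacon fluorescence read at start and 1 h · Also added – annealed dual-labelled DNA beacon duplex, ATP-started · Schedule – 1 h at 25 °C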
* marks the source's active call; other numbers are inactive results; ? = inconclusive; nt = no result shown; + = active, no number. Rows were chosen to be rich in hits. Some 2% of all compounds tested hit in one or more screens of this group. Unless noted, the rule behind the calls is not given here.

SMILES	PABP FP inh	HCV core dimer	PABP1 MLLE inh	eIF4H FP inh	FID counter	HCV NS3 hel inh
CC[N+](CC)(CC)CCCCOc1ccc2c(c1)C(=O)c1cc(OCCCC[N+](CC)(CC)CC)ccc1-2	?	-9	-137	10	90*	-16
CCC/C(C#CCCN1C(=O)c2ccccc2C1=O)=C1/c2ccccc2C(=O)N1c1ccccc1	nt	nt	4	nt	nt	nt
CSCCC(NC(=O)COc1ccccc1)C(=O)N1CCN(c2ccccc2Cl)CC1 (centres undefined)	nt	0	9	nt	nt	nt
CC(C(=O)c1ccc(Br)cc1)[n+]1cccc2ccccc21 (centres undefined)	31*	4	-28	90	0	-31
O=C(NC(=S)NCCC1=CCCCC1)c1ccccc1Br	13	18	45*	8	-25	10
Cc1nn(Cc2ccccc2Cl)c(Cl)c1/C=C/C(=O)OCC(=O)NC1CCS(=O)(=O)C1 (centres undefined)	4	0	-10	-5	-18	3
COc1ccc(S(=O)(=O)N2CCCC2CNC(=O)C(=O)NCc2cccs2)cc1 (centres undefined)	nt	1	-6	nt	nt	nt
Cc1ccc(C2C(C#N)=C(N)Oc3c2oc(CO)cc3=O)o1 (centres undefined)	56	-1	4	45*	nt	nt
COc1cc(C(CCN2CCCC2)c2c(OC)cc(OC)c3ccc(=O)oc23)cc(OC)c1OC (centres undefined)	-10	-6	-16	-3	nt	nt
CCC(C)(C)n1nnnc1C(c1cc2ccc(OC)cc2[nH]c1=O)N1CCc2ccccc2C1 (centres undefined)	12	6	72*	0	-6	-4
O=C(CN1CCCCCC1)Nc1cc([N+](=O)[O-])ccc1Cl	5	-35	9	1	1	-1
Cn1c(SCC(=O)N2CCCC2)nc2ccccc21	87	-4	-6	+	0	-11
CCCn1cnnc1CNC(=O)[C@H]1O[C@@H](n2cnc3c(N)ncnc32)[C@H](O)[C@@H]1O	nt	nt	0	nt	nt	nt
COc1ccc(CCNC(=O)CSc2nnc(-c3ccco3)c(-c3ccco3)n2)cc1OC	48*	8	nt	84*	-20	16
COC(=O)C1=C(C)N(Cc2ccccc2)C(=NCC(C)C)N[C@H]1c1ccccc1	61*	3	nt	94	18	-83
CCc1ccc(OCC(=O)NC(NC(=S)Nc2ccccc2OC)C(Cl)(Cl)Cl)cc1 (centres undefined)	+	11	23	78*	-10	2
CC(C)(C)c1ccc(C(=O)N2[C@H](COCc3ccccc3)C=CS2(=O)=O)cc1	nt	nt	14	nt	nt	nt
Cc1[nH]n(C(N)=S)c(=O)c1N=Nc1ccc(S(=O)(=O)N2CCCC2)cc1	-10	-5	42*	2	-6	5
O=C(N/N=C/c1ccncc1)c1cc2ccccc2cc1O	0	nt	-6	-5	-19	5
COc1ccc(C(=O)CC(=O)C(=O)Nc2ccccc2)cc1	3	3	-6	-4	-7	21
O=C(NC(=S)NNS(=O)(=O)c1ccccc1)c1ccccc1[N+](=O)[O-]	8	1	45*	20	-8	2
Cc1cc(C2=NNC(=NC3CCCCC3)SC2)c(C)n1-c1c(C)n(C)n(-c2ccccc2)c1=O	-3	65*	-12	-4	-21	8
COc1cccc(/C=N/Nc2nc3ccccc3n3cnnc23)c1	3.7*	-5	3	85*	-5	-5
COc1ccc2cc(C#N)c(NC(C)C)nc2c1	-8	-4	6	-7	-5	4
CSc1ccccc1NC(=O)c1noc2c1CCC2	26*	20	29	90*	-1	3
SMILES	PABP FP inh	HCV core dimer	PABP1 MLLE inh	eIF4H FP inh	FID counter	HCV NS3 hel inh
Cc1ccc(S(=O)(=O)CC(=O)c2cc(C)c(O)c(C)c2)cc1	61*	5	6	2.8*	1	4
CCCCC(=O)Nc1sc2c(c1C(=O)OCC)CCC(C=O)=C2Cl	3	12	23	5	1	0
O=C1NC(c2ccccn2)Nc2sc3c(c21)CCC3 (centres undefined)	57	0	16	86	-2	1
CC(CN1CCCCCC1)C(=O)NN (centres undefined)	82*	-1	-13	+	-6	-1
N#Cc1c(Nc2cccc(F)c2)sc2c(O)cc(=O)[nH]c12	+	4	-84	56*	-7	31
CC(C)[N+](C)(C)CC(O)CN(c1ccccc1)c1ccccc1 (centres undefined)	66*	-3	-128	-4	8	3
Cc1ccccc1NC(=O)CN1C(=O)NC2(CCCCCCC2)C1=O	nt	nt	-28	nt	nt	nt
c1cc2c3c(cccc3c1)C(N1CCOCC1)=N2	47*	-1	33	58	0	3
N=c1c2c(-c3ccccc3)c(-c3ccccc3)n(Cc3ccccc3)c2ncn1CCCn1ccnc1	-4	0	-1	-9	40*	-83
CCN1C[C@@H]2[C@@H]3C(=O)N(C)C(=O)[C@@H]3[C@](CC)(C1=O)N2C(=O)c1ccccc1	nt	nt	1	nt	nt	nt
CN(CC(=O)Nc1ccccc1Cl)C(=O)Cn1cc(C(F)(F)F)cc(Cl)c1=O	nt	-2	-52	nt	nt	nt
Cc1c(C(=O)N2CCOCC2)c(S(=O)(=O)Nc2ccccc2)c(C)n1C	7	-4	-14	6	-5	3
O=C(c1ccc(CS(=O)c2ccccc2Cl)o1)N1CCN(C2CCCCC2)CC1 (centres undefined)	nt	nt	6	nt	nt	nt
COc1ccc(NC(=O)Nc2nnc(N3CCCCC3C)s2)cc1OC (centres undefined)	0	-8	-7	1	-6	0
COc1ccc(CCNCC(O)COc2ccc(OC)cc2C(C)(C)C)cc1 (centres undefined)	17	-9	-6	22	43*	-53
COC(=O)c1nn(-c2ccc(OC)cc2)c(=O)cc1Sc1ccc(C)cc1	-3	6	2	0	-11	5
COCCNC(=O)C1(C)CCN(C(=O)c2cccc(C)c2C)C1 (centres undefined)	nt	nt	-4	nt	nt	nt
O=C(NCCO)/C(=C\c1cccs1)NC(=O)c1cccs1	120*	-14	-4	3	0	-1
COc1cc(C2/C(=C(/O)c3ccccc3)C(=O)C(=O)N2c2ccccn2)ccc1O (centres undefined)	4	3	7	-3	3	-1
OC(COc1ccc(CNCCc2ccc(C(F)(F)F)cc2)cc1)CN1CCCCC1 (centres undefined)	-4	3	-7	0	42*	-64
Cn1c(/C=C/c2ccc([N+](=O)[O-])o2)nc2ccccc2c1=O	68*	13	-17	?	-4	20
N#CC1(NC(=O)COC(=O)/C=C/c2ccc3ccccc3n2)CCCCC1	12	48*	-48	29	-21	4
Clc1ccc(C2=CC(c3ccco3)n3ncnc3N2)cc1 (centres undefined)	79*	-2	160	?	-6	6
CNCc1ccccc1Sc1cc(O)ccc1O	-9	-6	45*	48	-7	32
Cc1cc(C)n2cc(CSCc3ccco3)nc2n1	21	6	24	15	-9	-8
